# In ChEMBL document CHEMBL1156039, “Nonpeptide urotensin-II receptor antagonists: a new ligand class based on piperazino-phthalimide and piperazino-isoindolinone subunits” (J Med Chem, 2009):
# The source made the active and inactive calls. The calls are words filed in the database; no cut-off is given here. Where a SMILES comes first, the peptide text is derived from it. Bridges are numbered along the chain shown (N, C = ends). [ ]: non-standard residue; d: D form. 2Nal = N[C@@H](Cc1ccc2ccccc2c1)C(=O)O
# Assays:
# Urotensin-2 receptor [1] = molecular target: T1, Urotensin-2 receptor (Homo sapiens, UniProt Q9UKP6); assay: Displacement of [125I]urotensin 2 from urotensin 2 receptor in human RMS13 cells by scintillation proximity assay; assay type: cell-based
# T1 sequence (Q9UKP6 whole entry): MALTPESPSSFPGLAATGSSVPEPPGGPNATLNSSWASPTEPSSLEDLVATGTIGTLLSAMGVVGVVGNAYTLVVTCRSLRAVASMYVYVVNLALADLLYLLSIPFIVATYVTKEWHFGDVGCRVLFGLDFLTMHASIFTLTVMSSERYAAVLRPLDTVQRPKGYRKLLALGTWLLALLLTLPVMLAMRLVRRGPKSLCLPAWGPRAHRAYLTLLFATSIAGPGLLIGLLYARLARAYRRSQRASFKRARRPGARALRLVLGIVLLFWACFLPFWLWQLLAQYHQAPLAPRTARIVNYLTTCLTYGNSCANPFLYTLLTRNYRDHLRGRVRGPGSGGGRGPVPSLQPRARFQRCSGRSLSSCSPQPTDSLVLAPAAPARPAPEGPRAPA
# Urotensin-2 receptor [2] = molecular target: T2, Urotensin-2 receptor (Rattus norvegicus, UniProt P49684); assay: Antagonist activity at rat urotensin 2 receptor expressed in CHOK1 cells assessed as inhibition of urotensin 2-induced intracellular calcium mobilization after 10 min by FLIPR assay
# T2 sequence (P49684 whole entry): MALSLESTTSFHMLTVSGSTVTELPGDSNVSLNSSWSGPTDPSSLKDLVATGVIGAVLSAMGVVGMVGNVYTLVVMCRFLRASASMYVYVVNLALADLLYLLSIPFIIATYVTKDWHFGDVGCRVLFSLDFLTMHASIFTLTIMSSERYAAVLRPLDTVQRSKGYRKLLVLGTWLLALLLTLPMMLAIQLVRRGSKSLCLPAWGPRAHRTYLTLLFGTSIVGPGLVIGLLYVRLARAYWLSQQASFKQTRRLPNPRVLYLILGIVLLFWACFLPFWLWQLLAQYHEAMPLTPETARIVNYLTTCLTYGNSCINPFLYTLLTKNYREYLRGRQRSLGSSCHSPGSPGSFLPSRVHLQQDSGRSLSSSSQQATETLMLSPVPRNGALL
# Urotensin-2 receptor [3] = molecular target: T2, Urotensin-2 receptor; assay: Antagonist activity at rat urotensin 2 receptor expressed in CHOK1 cells assessed as inhibition of urotensin 2-induced intracellular calcium mobilization after 1 hr by FLIPR assay; assay type: functional, cell-based, CHO-K1
# Summary of the method: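 Stable CHO-K1 line expressing rat UT, selected with G418 and seeded 24 h ahead. Cells loaded with calcium dye for 1 h at 37 °C in HBSS/20 mM HEPES/0.1% BSA/2.5 mM probenecid, pH 7.4. Compound preincubated 10 min, then agonist added: goby U-II 0.1 nM or peptide agonist 0.3 or 1 nM. FLIPR calcium read at 23 °C; N = 2-6.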
# Urotensin-2 receptor [4] = molecular target: T1, Urotensin-2 receptor; assay: Antagonist activity at urotensin 2 receptor in human RMS13 cells assessed as inhibition of urotensin 2-induced intracellular calcium mobilization after 1 hr by FLIPR assay; assay type: functional, cell-based
# Summary of the method: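 Human rhabdomyosarcoma (RMS13) cells expressing endogenous UT. Inhibition of U-II-driven calcium mobilization measured by FLIPR; N = 2-6.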
# [5] = Half life in human liver microsomes; assay type: ADME, Microsome
# Rattus norvegicus [6] = assay: Inhibition of ear flushing in Sprague-Dawley rat ear-flush model assessed as complete attenuation of urotensin 2-induced increase in ear pinna temperature at 10 mg/kg, iv administered 15 mins prior to urotensin 2 challenge; assay type: functional, organism-based; set-up: dose 10 mg/kg
# Rattus norvegicus [7] = assay: Inhibition of ear flushing in Sprague-Dawley rat ear-flush model assessed as attenuation of urotensin 2-induced increase in ear pinna temperature at 3 mg/kg, iv administered 15 mins prior to urotensin 2 challenge; assay type: functional, organism-based; set-up: dose 3 mg/kg
# [8] = Inhibition of alpha1 adrenergic receptor at 10 uM
# Summary of the method: (§1)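 Part of a contract panel of 50 receptors and ion channels. Each target was run as a binding assay with a reference ligand, with the test compound at 10 μM.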
# [9] = molecular target: T3, Muscarinic acetylcholine receptor M1 (Homo sapiens) (UniProt P11229); assay: Inhibition of human muscarinic M1 receptor at 10 uM
# T3 sequence (whole entry): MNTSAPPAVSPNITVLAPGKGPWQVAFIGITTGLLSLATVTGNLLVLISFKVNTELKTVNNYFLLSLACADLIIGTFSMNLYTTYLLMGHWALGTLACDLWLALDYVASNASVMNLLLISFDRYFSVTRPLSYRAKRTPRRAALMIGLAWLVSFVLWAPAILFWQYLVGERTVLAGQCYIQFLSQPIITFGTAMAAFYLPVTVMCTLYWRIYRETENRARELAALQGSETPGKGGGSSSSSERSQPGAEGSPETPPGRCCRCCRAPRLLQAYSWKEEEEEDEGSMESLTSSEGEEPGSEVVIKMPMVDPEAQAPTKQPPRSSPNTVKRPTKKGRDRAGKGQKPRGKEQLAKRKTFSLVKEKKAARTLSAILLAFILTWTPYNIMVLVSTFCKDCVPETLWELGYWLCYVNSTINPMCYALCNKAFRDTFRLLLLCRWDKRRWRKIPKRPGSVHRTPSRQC
# [10] = molecular target: Muscarinic acetylcholine receptor M3 (Homo sapiens) (UniProt P20309); assay: Inhibition of human muscarinic M3 receptor at 10 uM
# Sequence of Muscarinic acetylcholine receptor M3 (Homo sapiens) (P20309 whole entry, looked up): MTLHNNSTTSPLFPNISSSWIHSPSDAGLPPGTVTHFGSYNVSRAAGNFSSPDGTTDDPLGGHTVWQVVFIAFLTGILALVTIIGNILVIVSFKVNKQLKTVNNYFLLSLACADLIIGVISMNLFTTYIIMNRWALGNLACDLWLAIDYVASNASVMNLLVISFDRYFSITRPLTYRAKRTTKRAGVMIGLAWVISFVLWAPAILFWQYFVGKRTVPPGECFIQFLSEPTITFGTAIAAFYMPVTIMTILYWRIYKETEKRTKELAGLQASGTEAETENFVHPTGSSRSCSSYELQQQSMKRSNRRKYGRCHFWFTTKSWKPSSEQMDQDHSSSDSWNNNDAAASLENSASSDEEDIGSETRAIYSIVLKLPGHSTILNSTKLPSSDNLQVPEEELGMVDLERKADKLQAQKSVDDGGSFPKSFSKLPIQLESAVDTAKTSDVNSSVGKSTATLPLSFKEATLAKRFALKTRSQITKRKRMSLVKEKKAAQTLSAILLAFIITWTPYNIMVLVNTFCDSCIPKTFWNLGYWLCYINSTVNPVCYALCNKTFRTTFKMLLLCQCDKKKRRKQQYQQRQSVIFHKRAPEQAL
# [11] = molecular target: T4, 5-hydroxytryptamine receptor 1A (Homo sapiens) (UniProt P08908); assay: Inhibition of human 5HT1A receptor at 10 uM
# T4 sequence (whole entry): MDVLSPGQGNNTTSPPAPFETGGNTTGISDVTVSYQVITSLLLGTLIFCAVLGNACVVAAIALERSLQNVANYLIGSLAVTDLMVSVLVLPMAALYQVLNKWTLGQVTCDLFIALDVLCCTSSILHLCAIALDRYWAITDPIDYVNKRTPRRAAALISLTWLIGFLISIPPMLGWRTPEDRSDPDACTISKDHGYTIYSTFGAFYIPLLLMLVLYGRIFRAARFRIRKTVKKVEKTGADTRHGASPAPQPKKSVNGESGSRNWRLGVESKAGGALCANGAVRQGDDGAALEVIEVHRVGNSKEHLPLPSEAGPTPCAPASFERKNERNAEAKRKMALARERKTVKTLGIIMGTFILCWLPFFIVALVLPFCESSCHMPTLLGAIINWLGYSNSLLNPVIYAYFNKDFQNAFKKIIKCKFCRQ
# [12] = molecular target: 5-hydroxytryptamine receptor 1B (Homo sapiens) (UniProt P28222); assay: Inhibition of 5HT1B receptor at 10 uM
# Sequence of 5-hydroxytryptamine receptor 1B (Homo sapiens) (P28222 whole entry): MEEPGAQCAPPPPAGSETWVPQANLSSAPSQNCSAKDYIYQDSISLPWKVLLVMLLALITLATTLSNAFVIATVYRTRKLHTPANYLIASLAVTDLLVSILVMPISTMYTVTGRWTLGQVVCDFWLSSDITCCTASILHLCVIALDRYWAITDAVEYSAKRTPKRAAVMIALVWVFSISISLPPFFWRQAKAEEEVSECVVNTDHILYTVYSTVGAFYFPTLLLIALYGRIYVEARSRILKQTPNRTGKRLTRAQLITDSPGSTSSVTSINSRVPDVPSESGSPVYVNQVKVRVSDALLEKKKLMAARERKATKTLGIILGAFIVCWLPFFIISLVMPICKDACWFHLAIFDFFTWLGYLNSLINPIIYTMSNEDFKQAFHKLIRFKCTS
# [13] = Inhibition of sodium channel site 2 at 10 uM; summary of the method: as §1
# Aorta = assay: Vasorelaxant activity in Wistar rat thoracic aortic ring assessed as inhibition of contraction at 100 nM
# Urotensin-2 receptor [14] = molecular target: T2, Urotensin-2 receptor; assay: Displacement of [125I]urotensin 2 from rat urotensin 2 receptor expressed in CHOK1 cells by scintillation proximity assay; assay type: cell-based, CHO-K1
# Summary of the method: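 Membranes from CHO cells stably expressing rat UT were precoupled to WGA-coated SPA beads (15 μg membrane/mg beads, 30 min, room temperature) in 50 mM Tris-HCl, 5 mM MgCl2, 0.1% BSA, pH 7.4. Final conditions: 1.0 mg beads per well, 0.17 nM [125I]-[Tyr]-rat U-II, and varied compound concentrations, shaken 3 h at 22 °C. Nonspecific binding was defined with 1 μM rat U-II.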
# [15] = Oral bioavailability in rat; assay type: ADME, organism-based; settings: in vivo
# [16] = Half life in rat; assay type: ADME, organism-based; settings: in vivo
# [17] = in the assay text read “after 10 min” for “after 1 hr”
Ki (Urotensin-2 receptor [1]) [nM],IC50 (Urotensin-2 receptor [2]) [nM],IC50 (Urotensin-2 receptor [4]) [nM],Compound,further results
1400,110,,COc1ccc([C@@H](CCCNS(C)(=O)=O)N2C(=O)c3cccc(N4CCN([C@H](C)c5ccccc5)CC4)c3C2=O)cc1OC,
270,120,,COc1ccc(C(CCNS(=O)(=O)c2cccs2)N2C(=O)c3cccc(N4CCN([C@H](C)c5ccccc5)CC4)c3C2=O)cc1OC (stereo not given in full),
> 10000,,,COc1ccc([C@@H](CCCCNC(=O)OC(C)(C)C)N2C(=O)c3cccc(N4CCN([C@H](C)c5ccccc5)CC4)c3C2=O)cc1OC,IC50 (Urotensin-2 receptor [3]; [17]): 65000 nM
540,110,,COc1ccc(C(CCNC(=O)OC(C)(C)C)N2C(=O)c3cccc(N4CCN([C@@H](C)c5ccccc5)CC4)c3C2=O)cc1OC (stereo not given in full),
310,1000,,COc1ccc(CN2C(=O)c3cccc(N4CCN(Cc5c(F)cccc5F)CC4)c3C2=O)cc1OC,half-life [5]: < 3 min
700,,,COc1ccc(C(CN)N2C(=O)c3cccc(N4CCN([C@@H](C)c5ccccc5)CC4)c3C2=O)cc1OC (stereo not given in full),IC50 (Urotensin-2 receptor [3]; [17]): 300 nM
290,,,COc1ccc(C(CNS(=O)(=O)c2cccs2)N2C(=O)c3cccc(N4CCN([C@@H](C)c5ccccc5)CC4)c3C2=O)cc1OC (stereo not given in full),IC50 (Urotensin-2 receptor [3]; [17]): 75 nM
160,,,COc1ccc(CN2C(=O)c3cccc(N4CCN(Cc5ccccc5)CC4)c3C2=O)cc1OC,half-life [5]: < 3 min
430,120,,COc1ccc(C(CNC(=O)OC(C)(C)C)N2C(=O)c3cccc(N4CCN([C@@H](C)c5ccccc5)CC4)c3C2=O)cc1OC (stereo not given in full),
,1700,,COc1ccc([C@@H](CCCNS(=O)(=O)c2ccc(Cl)s2)N2C(=O)c3cccc(N4CCN([C@H](C)c5ccccc5)CC4)c3C2=O)cc1OC,
,,1900,COc1ccc(CN2C(=O)c3cccc(N4CCN([C@H](C)c5ccccc5)CC4)c3C2=O)cc1OC,half-life [5]: 29 min; bioavailability [15]: 33%; half-life [16]: 240 min

# The remaining lines, values behind:
Compound,Ki (Urotensin-2 receptor [1]) [nM],IC50 (Urotensin-2 receptor [2]) [nM],IC50 (Urotensin-2 receptor [4]) [nM],further results
CCN1CCN(c2cccc3c2[C@H]2CCC[C@H](c4ccc(OC)c(OC)c4)N2C3=O)CC1,,14,,
COc1ccc(C(CCCNS(=O)(=O)c2cccs2)N2C(=O)c3cccc(N4CCN([C@H](C)c5ccccc5)CC4)c3C2=O)cc1OC (stereo not given in full),,,250,
COc1ccc([C@@H](CCCNC(=O)c2cnoc2C)N2Cc3c(cccc3N3CCN([C@H](C)c4ccccc4)CC3)C2=O)cc1OC,15,,320,IC50 (Urotensin-2 receptor [3]; [17]): 6 nM
COc1ccc([C@@H](CCCN(C)S(=O)(=O)c2cccs2)N2Cc3c(cccc3N3CCN(C)CC3)C2=O)cc1OC,< 6,,,
CCN1CCN(c2cccc3c2CN([C@H](CCCNC(=O)c2cccs2)c2ccc(OC)c(OC)c2)C3=O)CC1,,,140,
CCN1CCN(c2cccc3c2CN([C@H](CCCNc2cncc(OC)n2)c2ccc(OC)c(OC)c2)C3=O)CC1,8,,62,IC50 (Urotensin-2 receptor [3]; [17]): 4 nM
CCN1CCN(c2cccc3c2CN([C@H](CCCN(C)S(=O)(=O)c2cccs2)c2ccc(OC)c(OC)c2)C3=O)CC1,< 5,,,
Cc1cc(NC(=O)NCCN2CCC(O)(Cc3ccccc3)CC2)c2ccccc2n1 [PALOSURAN],41,,320,IC50 (Urotensin-2 receptor [3]; [17]): > 75000 nM
CCN1CCN(c2cccc3c2CN([C@H](CCCNS(=O)(=O)c2cccs2)c2ccc(OC)c(OC)c2)C3=O)CC1,,,,Activity (Rattus norvegicus [6]): Active; Activity (Rattus norvegicus [7]): Active; inhibition [8]: 68%; inhibition [9]: 65%; inhibition [10]: 55%; inhibition [11]: 93%; inhibition [12]: 66%; inhibition [13]: 59%; inhibition at 0.1 µM (Aorta): 74%
COc1cc(Br)c(S(=O)(=O)Nc2ccc(C(F)(F)F)c(O[C@@H]3CCN(C)C3)c2)cc1OC,,,,IC50 (Urotensin-2 receptor [3]; [17]): 34 nM; Activity (Rattus norvegicus [6]): Active; inhibition at 0.1 µM (Aorta): 97%
COc1ccc([C@@H](CCCN(C)S(=O)(=O)c2cccs2)N2Cc3c(cccc3N3CCN(C4CC4)CC3)C2=O)cc1OC,,,1200,
CCN1CCN(c2cccc3c2CN([C@H](CCCNS(=O)(=O)c2cn(C)c(C)n2)c2ccc(OC)c(OC)c2)C3=O)CC1,25,,51,IC50 (Urotensin-2 receptor [3]): 23 nM
CCN1CCN(c2cccc3c2CN([C@H](CCCNc2cncc(Cl)n2)c2ccc(OC)c(OC)c2)C3=O)CC1,62,1,500,
COc1ccc([C@@H](CCCN(C)S(=O)(=O)c2cccs2)N2Cc3c(cccc3N3CCN(C(C)C)CC3)C2=O)cc1OC,,,500,
CC(=O)N[C@H]1CSSC[C@@H](C(N)=O)NC(=O)[C@H](Cc2ccc3ccccc3c2)NC(=O)[C@H](CCCCN)NC(=O)[C@H](Cc2c[nH]c3ccccc23)NC(=O)[C@H](Cc2ccccc2)NC1=O (Ac-CFWK[2Nal]C-NH2; disulfide 1-6),,,,Ki (Urotensin-2 receptor [14]): 0.12 nM; EC50 (Urotensin-2 receptor [3]): 0.54 nM
